Assay results published in PubChem BioAssay AID493091 (Sanford-Burnham Center for Chemical Genomics, 2011).
Out of some 340,000 compounds screened, about 3,000 (0.88%) were called active.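 The calls were made as follows: active = inhibition above about 50% at 20 µM (limit read from the data); inactive = the rest.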 Only a selection was taken, and actives are over-represented in it overall.

biological target: Carboxy-terminal domain RNA polymerase II polypeptide A small phosphatase 1 (Homo sapiens) (UniProt Q9GZU7); test: Scp-1 phosphatase inhibitors, primary screen, biochemical, colorimetric, uHTS (AID 493091); settings: Recombinant Scp1, phosphopeptide, malachite green phosphate absorbance; at 20 µM; stronger effect = higher value;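 also: plate controls were DMSO wells with enzyme for no effect and wells lacking enzyme for full effect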
Sequence (Q9GZU7 76-261 limits assumed): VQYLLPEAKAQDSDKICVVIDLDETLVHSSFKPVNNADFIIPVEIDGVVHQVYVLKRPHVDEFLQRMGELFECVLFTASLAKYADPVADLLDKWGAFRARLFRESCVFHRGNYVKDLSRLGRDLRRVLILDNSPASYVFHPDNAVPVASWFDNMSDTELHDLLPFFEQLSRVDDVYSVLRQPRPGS
Method in brief: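 System: truncated SCP-1 phosphatase (76-261aa); medium: Tris acetate buffer pH 5.5 with MgCl2 and Tween-20; incubation: 45 min room-temperature reaction, 5 min colour, 30 min stabiliser; compound: single 20 µM dose, 1% DMSO; reagent: Phosphorylated 17-residue peptide substrate; read-out: % inhibition at 20 µM; technique: colorimetric free-phosphate detection, absorbance 630 nm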

| SMILES | inhibition |
| --- | --- |
| O=C1N/C(=C/c2cccn2-c2ccccc2)C(=O)N1c1cccc(Cl)c1 | -4.36% (inactive) |
| C/C(CC(=O)Nc1ccc(Cl)cc1)=N\NC(=O)C(=O)NCCO | -2.46% (inactive) |
| COc1ccc(S(=O)(=O)N2CCC(C(=O)N3CCCC3)CC2)cc1C | -3.35% (inactive) |
| O=[N+]([O-])c1cc(S(=O)(=O)Nc2cccc(Cl)c2)ccc1N=Nc1c(O)[nH]c2ccccc12 | 52.2% (active) |
| O=C(Cn1cc(/C=N/NC(=O)c2cccc(C(F)(F)F)c2)c2ccccc21)Nc1ccc(F)cc1 | 90.8% (active) |
| O=C1C(=O)N(c2ccccc2)c2ccccc21 | -4.37% (inactive) |
| Cc1nc2cc(NC(=O)CSc3nc4c(C)cccc4cc3C#N)ccc2s1 | 20.8% (inactive) |
| COc1cccc(NC(=O)CN(C)C(=O)/C=C/c2cn(-c3ccccc3)nc2-c2cccs2)c1 | -11.8% (inactive) |
| CC1CC(=O)N(CC(=O)Nc2cccc(Cl)c2)c2ccccc2S1(=O)=O (configuration not stated) | -2.39% (inactive) |
| CCCCNc1nc2ccccc2nc1NS(=O)(=O)c1cccs1 | -7.43% (inactive) |
| O=C(NC(=S)Nc1ccc(Cl)c(C(=O)O)c1)c1cncc(Br)c1 | 5.31% (inactive) |
| Cc1c(NC(=O)C(C)OC(=O)c2c3c(nc4ccccc24)CCC(C)C3)c(=O)n(-c2ccccc2)n1C (configuration not stated) | -2.49% (inactive) |
| CCC(C)NC(=O)/C=C/c1ccc(S(=O)(=O)NCc2ccco2)cc1 (configuration not stated) | 6.25% (inactive) |
| COc1ccc(S(=O)(=O)NCCc2cc3ccc(C)c(C)c3[nH]c2=O)cc1 | -6.43% (inactive) |
| Cc1ccc(S(=O)(=O)/N=S(\C)C(C)C)cc1 (configuration not stated) | -1% (inactive) |
| CCOC(=O)CCc1c(C)c2ccc(OCc3nn[nH]n3)c(C)c2oc1=O | 2.8% (inactive) |
| Cc1ccc(-c2noc(C3CCCN(C(=O)c4cccc(Cl)c4)C3)n2)o1 (configuration not stated) | -1.22% (inactive) |
| COc1ccc(OC)c(S(=O)(=O)NCCC(C)C)c1 | -1.08% (inactive) |
| CSCCC(NS(=O)(=O)c1ccc(C)cc1)C(=O)N1CCCC1 (configuration not stated) | -0.76% (inactive) |
| CN(C(=O)COC(=O)Cc1ccccc1[N+](=O)[O-])C1CCS(=O)(=O)C1 (configuration not stated) | 1.98% (inactive) |
| Cc1cc(/C=C2\SC(=Nc3ccc(N4CCOCC4)cc3)N(C)C2=O)c(C)n1-c1cccnc1 | -4.38% (inactive) |

| SMILES | inhibition |
| --- | --- |
| Cn1c(N)c(C(=O)COC(=O)c2cnc(Cl)c(Cl)c2)c(=O)n(C)c1=O | -5.15% (inactive) |
| CCOc1ccc(OCC)c(NC(=O)CCS(=O)(=O)c2ccc(C)cc2)c1 | -14.2% (inactive) |
| NC(=O)NC(=O)CSc1nc2cc([N+](=O)[O-])ccc2n1-c1cccc(C(F)(F)F)c1 | 62.8% (active) |
| Cc1nc2ccc(C(=O)N(C)CC3CCCN(CCc4ccc(Cl)cc4)C3)cc2[nH]1 (configuration not stated) | -5.73% (inactive) |
| O=C(CCc1n[nH]c(=O)[nH]c1=O)N/N=C/c1ccc(Br)o1 | 2.94% (inactive) |
| CCOC(=O)CCCCCC(=O)Nc1ccc2c(c1)CC(=O)N([C@@H](C)CO)C[C@H](C)[C@@H](CN(C)Cc1ccccc1)O2 | -4.43% (inactive) |
| O=C(CCNC(=O)c1ccccc1)NN=Cc1ccc(Br)o1 | 70.2% (active) |
| COc1ccc(CN2CCC(n3nccc3NC(=O)CCCc3ccccc3)CC2)cc1C | 6.87% (inactive) |
| Cc1cccc(Cn2cnc3c(N)c(C)c(C)cc32)c1 | -2.5% (inactive) |
| O=C(c1ccccc1)c1ccc(C(=O)N2CCN(c3ccccc3)CC2)cc1 | 0.99% (inactive) |
| CCn1cc(C(=O)NCC(=O)NC(C)(C)CO)c(=O)c2cc3c(cc21)OCO3 | -9.05% (inactive) |
| Cc1ccn2c(=O)nc(SCC(=O)NCc3ccc(F)cc3)nc2c1 | 16.3% (inactive) |
| CC(C)(C)c1cc(P(=O)(c2ccccc2)c2ccccc2)ccc1O | 4.5% (inactive) |
| Cc1ccc(CN2CCN(c3ccccc3Cl)CC2)o1 | 51% (active) |
| CC(Oc1ccc(-c2ccccc2)c(F)c1)c1ccn(S(=O)(=O)c2cccc3ccccc23)n1 (configuration not stated) | -13.9% (inactive) |
| CN(C)C=NC(=O)c1cccn1-c1ncc(C(F)(F)F)cc1Cl | -4.15% (inactive) |
| COCCn1c(C)cc(C(=O)COC(=O)CNC(=O)c2ccco2)c1C | -7.15% (inactive) |
| CC(Sc1nn(-c2ccc(Cl)cc2)c(=S)s1)C(=O)NCC1CCCO1 (configuration not stated) | -9% (inactive) |
| O=C(Cc1ccc(Br)cc1)NCCc1ccccc1 | -9.76% (inactive) |
| CC(C)CCN1CCC(C)(NC(=O)c2ccccc2)C1=O (configuration not stated) | 5.05% (inactive) |
| COc1cccc(CNCc2ccc3c(c2)OCO3)c1 | -9.52% (inactive) |

| SMILES | inhibition |
| --- | --- |
| CC(=O)c1ccc(N2CCN(C(=O)c3ccc(Cl)c(S(=O)(=O)NC4CC4)c3)CC2)c(F)c1 | -5.7% (inactive) |
| CC(=O)N1Cc2ccccc2CC1C(=O)O (configuration not stated) | 12.9% (inactive) |
| COC(=O)c1cccc(NC(=O)c2cccc(N3C(=O)CCC3=O)c2)c1 | -7.64% (inactive) |
| O=C(N/N=C/c1ccc(Cl)c(Cl)c1)c1ccc2nc[nH]c2c1 | 2.5% (inactive) |
| COc1cccc2cc(C(=O)N(C)C)c(=O)oc12 | -2.27% (inactive) |
| COC(=O)c1ccc(-c2c(-c3ccccc3)ncc3cc(OC)c(OC)cc23)cc1 | 66.9% (active) |
| O=C(CN1CCCCC1)NC(=O)Nc1ccccc1F | 1.25% (inactive) |
| O=c1[nH]n(-c2ccc([N+](=O)[O-])cc2)c(=O)c2ccccc12 | 52.1% (active) |
| Cc1ccc(S(=O)(=O)Nc2ccc3c(c2)C(=O)N([C@H](C)CO)C[C@@H](C)[C@@H](CN(C)C(=O)Nc2cccc4ccccc24)O3)cc1 | 59.1% (active) |
| CCSC1=C(C#N)C(=O)n2c1cc1c2CCCC1 | -1.97% (inactive) |
| Cc1c(-c2nn(C)c(=O)c3ccccc23)oc2ccc(F)cc2c1=O | 3.62% (inactive) |
| O=C(CSc1ncn[nH]1)NCc1ccc2c(c1)OCO2 | -1.73% (inactive) |
| COC(=O)c1cc(S(=O)(=O)Nc2ccc(C)c(F)c2)c[nH]1 | -3.42% (inactive) |
| Cc1cc(C(=O)OCC(=O)NCc2ccco2)c(C)n1-c1ccccc1 | 73.1% (active) |
| C[n+]1ccc(C(=O)NCc2ccccc2)cc1 | 92.7% (active) |
| C[C@H](CO)N1C[C@H](C)[C@@H](CN(C)C(=O)NC2CCCCC2)Oc2ccc(NC(=O)c3ccncc3)cc2C1=O | 57.7% (active) |
| Cc1ccc(N2C(=O)N3[C@@H]4c5ccccc5OC[C@@H]4[C@@H](c4ccccc4)[C@@]3(C)C2=O)cc1 | -17.6% (inactive) |
| COc1cc(C2C3=C(CCCC3=O)OC3=C2C(=O)CCC3)ccc1OCC(=O)Nc1ccccc1 | 4.63% (inactive) |
| CCOc1ccc(NC(=O)C2CC(=O)N=C(N)S2)cc1 (configuration not stated) | -10.8% (inactive) |
| COCCNC(=O)c1snc2ccc(Cl)cc12 | -6.6% (inactive) |
